Source: PubChem
Shown are actives, neighbours in structure and some others; about 12% of the full set was active somewhere.
Dynein transport: blocks dynein driven cargo transport along microtubules. hit rate 0.47% among 220,000. 3617.4 mouse cells, GR-EGFP nuclear translocation imaging; test concentration mostly 20 µM; stimulated with dexamethasone, 1 µM; stronger effect = lower value. z-score, hits read low;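 active = plate z-score of nuclear minus cytoplasmic receptor signal below a set negative limit, without overly bright fluorescence or cell loss, cut at about -3.5 in these data, passing the limit was not always enough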;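 also: z-score of nuclear minus cytoplasmic ring GR-EGFP intensity difference per well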
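Buffer or medium: tetracycline-free induction medium containing charcoal-stripped FBS / Reagent: dexamethasone agonist, 1.0 µM final, for 30 min / Technique: automated 10x imaging of fixed Hoechst-stained cells / Times: induction 48 h, compound 1 h, agonist 30 min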
MT stabilizer: microtubule stabilizers in HeLa cells | HeLa tubulin immunostaining HCS, 24 h; share of cells brighter than vehicle mean+2SD | % tubulin-high responders, % at 10 µM | hit rate 0.83% among 200,000 | AID 2205;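 active = plate Z-score above 3 for both tubulin-high and condensed-nucleus cell shares, with cell loss under 80%, at 10 µM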;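 also: anti alpha tubulin signal scored within the nucleus-defined area of each cell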
L major viab: reduces viability of Leishmania major promastigotes | resazurin fluorescence viability | AID 1063 | inhibition, % at 10 µM | hit rate 9% among 200,000; in the data active = inhibition above about 50%;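 also: promastigotes grown with compound for 44 hours at 28 °C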
Autophagy HCS: alters autophagy in cells; MEF GFP-LC3 puncta imaging; test concentration mostly 10 µM; calls only at 10 µM (by protocol); hit rate 0.98% among 190,000; AID 463193;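 active = percentage of spot-positive cells more than 3 SD above its plate mean, without a fluorescence outlier flag or 80% toxicity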;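 also: spot-positive cell cutoff set from DMSO-treated cells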
CHOP inhibitor: blocks CHOP induction under ER stress. CHO-K1 CHOP-promoter luciferase, tunicamycin-induced, 15-18 h. inhibition, % at 10 µM. hit rate 3.8% among 220,000. AID 2732;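 active = compounds that reduced the stress-induced luciferase reporter signal by more than about 70% of percent inhibition, limit read from the data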;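 also: 0% = tunicamycin plus vehicle and 100% = wells without tunicamycin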
b-catenin transl: alters nuclear translocation of beta-catenin in HeLa cells | immunofluorescence imaging | nuclear translocation activity, % at 5 µM | hit rate 0.3% among 190,000 | AID 1665;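 active = nuclear translocation activity above 50% at 5 µM, with a well cell count of 50 or more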;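 also: per-cell ratio of nuclear to cytoplasmic median beta-catenin stain intensity; plate controls were DMSO negative control for no effect and GSK-3 inhibitor IX positive control for full effect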
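test system = HeLa cells, endogenous beta-catenin | dosing = single 5 µM dose plus 0.02–20 µM confirmation series | times = compound treatment 24 h, 37°C, 5% CO2 | technique = beta-catenin immunofluorescence imaging with DAPI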
Starred values were filed as active, the others as inactive; i = inactive; / = not tested or not shown; + = active, no number.

SMILES	Dynein transport	MT stabilizer	L major viab	Autophagy HCS	CHOP inhibitor	b-catenin transl
CCOC(=O)C1=C(CC)Nc2ccccc2N=C1NC(=O)c1ccc(S(=O)(=O)N2CCCC2)cc1	0.22	6	11	i	12	-3
CCOC(=O)N1CCC(NC(=O)c2cc(C)c3c(C)nn(-c4ccccc4)c3n2)CC1	-0.75	2	10	i	-4	-2
Cc1ccc(CN=C(Nc2ccccc2)NC2CCCCC2)cc1	-0.82	4	60*	i	10	-3
COc1ccc(OC(=O)c2ccc(Cl)cc2)c(C(C)=O)c1	0.32	3	-6	i	-1	-1
CC1(C)CC2CC(C)(CN2S(=O)(=O)c2ccc(C(=O)Nc3cc(S(=O)(=O)N4CCOCC4)ccc3Cl)cc2)C1 (stereo unspecified)	0.72	1	99*	i	22	/
CCOC(=O)C1=C(C)N=c2s/c(=C\c3ccc(OC(C)=O)c(OCC)c3)c(=O)n2C1/C=C/c1ccccc1 (stereo unspecified)	-2.1	2	49	+	-27	3
CCCCCCCC(=O)N/N=C(\C)c1ccc(N)cc1	-0.5	5	-6	i	0	-2
CC(=O)Oc1c(Cl)cc(Cl)cc1/C=C/c1ccc2ccccc2n1	-0.56	3	8	i	17	-3
CCC(SC1=NCCS1)C(=O)Nc1nnc(-c2ccccc2OC)s1 (stereo unspecified)	-0.01	4	19	i	86*	2
O=C(Oc1cccc2cccnc12)c1cccc(N2C(=O)C3C4CCC(C4)C3C2=O)c1 (stereo unspecified)	0.54	4	97*	i	84*	-1
CC(C)Cn1c(N)c(C(=O)COC(=O)c2ccc([N+](=O)[O-])o2)c(=O)n(C)c1=O	-1.5	7	88*	i	-34	0
Cc1cc(/C=C2\NC(=S)N(C)C2=O)ccc1N1CCCC1	-0.67	4	13	+	-10	0
Cc1onc(-c2ccccc2Cl)c1C(=O)NCCCN1CCOCC1	0.24	3	53*	i	16	-7
O=C(O)CCC(=O)NCc1c(Cl)cccc1Sc1ccc(Cl)cc1	0.48	/	/	/	16	0
Oc1ccccc1-c1cc(C(F)(F)F)nc(-c2ccccc2)n1	-0.91	5	6	i	73*	0
O=C(c1ccco1)N1CCN(CCCCOc2ccc(F)cc2)CC1	-0.66	3	91*	i	19	1
CCCN1CCN(c2nc(-c3cccs3)nc3ccccc23)CC1	-0.63	2	30	i	25	4
CCN1CCN(c2nc(N)c([N+](=O)[O-])c(Nc3cccc(C)c3)n2)CC1	1.1	4	100*	i	24	6
COc1ccc(S(=O)(=O)Nc2ccccc2Cl)cc1NC(C)=O	-0.56	3	3	i	-7	2
CC(C)c1ccc(NC(=O)C2=NNC(=O)CC2)cc1	0.27	/	/	/	-1	-1
CC(=O)N(Cc1cccnc1)c1cccc(-c2nc3ccccc3s2)c1	-0.25	2	100*	i	5	0
CC(=O)c1ccc(Nc2cc(C)nc3ccccc23)cc1	0.68	27*	41	i	1	43
CCOc1ccc(C(=O)NC(=S)Nc2ccccc2OC)cc1[N+](=O)[O-]	-0.31	3	-1	i	15	2
O=S(=O)(NC1CCCC1)c1ccc(S(=O)(=O)N2CCc3ccccc32)cc1	1.3	3	48	i	86*	-2
Cc1ccccc1CSCCNC(=O)COc1ccc(Cl)cc1	0.53	1	33	i	75*	0
SMILES	Dynein transport	MT stabilizer	L major viab	Autophagy HCS	CHOP inhibitor	b-catenin transl
CCOc1ccc(N2C(=O)C(CC(=O)Nc3ccccc3)N(Cc3ccccn3)C2=S)cc1 (stereo unspecified)	0.44	3	23	i	10	/
COC(=O)c1c(C)[nH]c(-c2csc(N)n2)c1C	-0.2	13*	2	i	-25	0
CN1/C(=C\C=N\NC(=O)c2ccccc2Br)C(C)(C)c2ccccc21	0.86	4	50*	i	43	1
O=C(CCl)NC1(C(F)(F)F)C(=O)Nc2c1c(=O)[nH]c(=O)n2-c1ccccc1 (stereo unspecified)	0.17	/	/	/	15	1
COc1ccc(CCNC(=O)c2cn3ccc(C)cc3n2)cc1OC	2.3	3	-4	i	7	-4
CCOC(=O)N1CCC(NC(=O)c2ccc(N3CCC4(CC3)OCCO4)c([N+](=O)[O-])c2)CC1	-0.7	/	-3	i	24	0
CC(=O)c1nn(-c2cccc(Br)c2)cc1C(=O)c1ccccc1	-0.68	3	-2	i	74*	-5
COc1cccc(N2CC(O)=C(c3nc4ccccc4c(=O)[nH]3)C2=N)c1	-0.13	26*	6	+	-22	109*
O=C(NCc1ccccc1)NC1(C(=O)Nc2ccc3c(c2)OCCO3)CCCCC1	-0.28	2	-4	i	1	-6
O=c1nc2ccccc2c2n1CC(CN1CCN(C(c3ccccc3)c3ccccc3)CC1)N2 (stereo unspecified)	0.029	3	66*	i	5	-1
CCOC(=O)c1c(C)[nH]c(C(=O)CSc2ccc(Cl)cc2)c1C	-1.1	2	-5	i	70*	3
Nc1nc(-c2cc3ccccc3o2)cs1	0.22	/	/	/	1	2
COCCNC(=S)N/N=C(\C)c1ccc(-n2ccnc2)cc1	0.98	2	4	i	11	-2
CSc1ncc(CN2CCN(C3CCCCC3)C(CCO)C2)cn1 (stereo unspecified)	-0.46	3	-6	i	1	1
CC(=O)NCCC(=O)Nc1sc2c(c1-c1nc3ccccc3[nH]1)CCCC2	-0.47	2	98*	i	-5	-2
C=C(C)Cn1c(=O)c(NC(=O)c2ccccc2)c2n(c1=S)CCC2	-0.48	1	-1	i	5	-1
CCCOc1ccc(OCCOCCNCc2ccccc2)cc1	0.69	4	98*	i	11	/
c1ccc(COc2ccccc2CNC2CCCC2)cc1	-0.32	2	70*	i	0	-1
Cc1nnc(SCC(=O)N(C)C2CCS(=O)(=O)C2)n1Cc1ccccc1 (stereo unspecified)	-0.89	3	-4	i	37	-4
COc1ccc(NS(=O)(=O)c2cccc(Cl)c2)cc1S(=O)(=O)N1CCCCC1	-0.91	2	59*	i	15	-2
O=C(CNC(=O)c1ccccc1)N/N=C/c1cccs1	0.061	3	9	i	0	-3
Fc1cc(F)c2nc(N3CCCC3)sc2c1	1.4	4	0	i	10	-1
